# Compound activity from PubChem.
# HUVEC inhibit: blocks proliferation of human endothelial cells; 86,000 compounds, 1.1% hits; viability, % at 10 µM (by protocol); AID 648; HUVEC proliferation, CellTiter-Glo luminescence, 72 h; hits give low values;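 active means viability at or below 30%; inactive means viability above 30%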;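 further: 100% = median luminescence of DMSO-only cell control wells on each plate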
# H69AR inhibit: growth inhibitors of human H69AR lung tumor cells; H69AR lung tumor viability, ATP luminescence, 72 h; hits give low values; viability, % at 10 µM; AID 598; 85,000 compounds, 6% hits;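 active means viability at or below 40%; inactive means viability above 40%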;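 further: multidrug resistant small cell line overexpressing MRP-1 efflux transporter; 100% = mean luminescence of untreated control wells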
# bCat KO growth: beta-catenin-lacking colon tumor cell growth suppression; 140,000 compounds, 1.5% hits; AID 818; HCT116 beta-catenin knockout viability, CellTiter-Glo, 60 h; hits give low values; viability, % at 10 µM;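 active means viability at or under a set limit, the compound median less 4 SD, cut at about 6% in these data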;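 further: 0% = Hyamine 1622 control at 20 µM and 100% = untreated cell control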
# HCT116 PTEN-null: growth suppressors of cells with PTEN tumor suppressor deletion; 140,000 compounds, 1.2% hits; viability, % at 10 µM; HCT116 PTEN-null viability, CellTiter-Glo, 60 h; hits give low values; AID 827;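 active means viability at or below a set limit, 4 SD under the median of all tested compounds, cut at about 3.7% in these data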;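 further: PTEN knockout HCT116 line with beta catenin targeted HCT116 as companion control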
# Fibroblast inh: blocks proliferation of human lung fibroblasts. viability, % at 10 µM. 85,000 compounds, 1.1% hits. LL 47 human lung fibroblast viability, ATP luminescence; hits give low values;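 active means viability at or below 50% in the single dose screen; inactive means viability above 50%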;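 further: compound exposure lasted 72 h before the ATP readout; 100% = median luminescence of untreated cell-only wells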
#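 Test system: LL 47 human lung fibroblasts; Quantity: 1,150 cells/well; Buffer or medium: IMEM plus 15% FBS; Dosing: tenfold compound dosing solution, DMSO at 0.1%; Timing: overnight cell rest, 72 h compound treatment at 37 °C; Detection: ATP-based CellTiter-Glo luminescent readout; Read-out basis: viability percentage against median untreated-cell control; Controls: cell-only wells, no compound.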
# Numbers without * were called inactive; · = not tested or not shown. The full list was thinned out, with hits kept by preference.
SMILES,HUVEC inhibit,H69AR inhibit,bCat KO growth,HCT116 PTEN-null,Fibroblast inh
COc1ccc(Cl)cc1-c1nc(-c2ccc(NC(=O)c3cccs3)cc2)no1,·,·,3.3*,2.5*,·
COC(=O)c1cnn(-c2nc(OC)cc(OC)n2)c1C,·,·,88.8,95.5,·
CC(=O)N1CCc2cc(S(=O)(=O)CCC(=O)N3CCN(C(=O)c4ccco4)CC3)ccc21,98.0,86.4,89.3,94.7,108.9
COc1ccccc1NC(=S)N1CCC(c2nc3cc(C)c(C)cc3[nH]2)CC1,·,·,86.2,80.8,·
CCC(C)c1ccc(-c2cc(C(=O)OCC(=O)Nc3cc(C)on3)c3ccccc3n2)cc1 (configuration not stated),45.4,9.5*,67.0,80.5,80.5
CC(C)CC(NC(=O)c1ccc(Cl)cc1)C(=O)OCc1cc([N+](=O)[O-])cc2c1OCOC2 (configuration not stated),·,·,93.0,88.1,·
CCOC(=O)c1c(NC(=O)C(C)N2CCN(C(=O)c3ccco3)CC2)sc2c1CCCC2 (configuration not stated),·,·,44.6,35.9,·
Cc1ccc(C2=NN(C(=O)CCl)C(c3cccs3)C2)o1 (configuration not stated),·,·,3.6*,2.1*,·
CC1C/C(=C\c2cccnc2)C(=O)/C(=C/c2cccnc2)C1 (configuration not stated),·,·,2.7*,2.1*,·
C=CCNC(=O)COC(=O)c1ccc(Cl)c(S(=O)(=O)N(Cc2ccccc2)c2ccccc2)c1,·,·,78.2,97.0,·
FC(F)(F)c1cc(-c2ccco2)nc(NCc2cccnc2)n1,55.0,29.3*,46.9,52.3,96.1
O=c1c(-c2ccc(O)cc2)coc2cc(OC3OC(CO)C(O)C(O)C3O)ccc12 (configuration not stated),·,·,92.9,87.7,·
Nc1ccc2nc(-c3cccs3)[nH]c2c1,71.3,21.6*,90.5,96.7,86.8
Cc1ccc(NCC(=O)N/N=C\c2ccc([N+](=O)[O-])o2)cc1,·,·,5.8*,9.2,·
COc1ccc(Nc2cnn(-c3nc4ccccc4s3)c(=O)c2Cl)cc1,·,·,5.1*,7.0,·
Cn1c(SCC(=O)Nc2cccc(Br)c2)nnc1-c1cc2ccccc2o1,92.0,96.7,2.6*,2.2*,56.8
O=Cc1cn(CC(=O)N2CCCc3ccccc32)c2ccccc12,93.3,35.5*,86.7,85.8,96.5
Cn1c(=S)[nH]c2[nH]c(=O)cnc2c1=O,·,·,93.6,108.6,·
CCOc1ccc(-n2nc(C(=O)N3CCOCC3)c3ccccc3c2=O)cc1,103.1,88.9,·,·,101.9
COc1ccc(/C=C2\SC(=N)N(c3nccs3)C2=O)cc1OC,·,·,14.8,10.9,·
OC(C#Cc1ccccn1)c1cccs1 (configuration not stated),7.9*,13.4*,59.8,59.8,84.7
O=S(=O)(Nc1cccc2cn[nH]c12)c1ccc(F)cc1,103.5,107.1,110.6,89.1,104.1
COc1c(F)c(F)c(C(=O)Nc2ccc(N3CCN(C(C)=O)CC3)c(Cl)c2)c(F)c1F,87.2,44.0,63.0,72.2,94.2
COc1ccc(/C=C(\C#N)c2nc3ccc(C)cc3[nH]2)cc1Oc1ccc(C(F)(F)F)cc1[N+](=O)[O-],·,·,1.5*,1.3*,·
CCOc1ccc(-c2nn3c(-c4ccccc4)nnc3s2)cc1,19.4*,77.3,110.8,100.3,102.3
SMILES,HUVEC inhibit,H69AR inhibit,bCat KO growth,HCT116 PTEN-null,Fibroblast inh
OCCN1CCN(c2nc(-c3ccccc3)c3cc(Cl)ccc3n2)CC1,34.1,8.3*,73.0,70.7,93.8
O=C(Nc1ccc2c(c1)CCC2)c1cc(S(=O)(=O)N2CCN(c3ccccc3)CC2)ccc1Cl,·,·,94.2,91.5,·
C/C(=N\NC(=O)C(C)Oc1ccc([N+](=O)[O-])cc1)c1ccccn1 (configuration not stated),·,·,4.6*,6.4,·
NC(=S)N/N=C/c1ccc(-c2ccc(Cl)c(Cl)c2)o1,68.6,50.9,52.7,56.2,81.0
CC(C)(C)C(=O)n1nc(-c2ccccc2)oc1=O,·,·,89.3,99.1,·
CN1C(=O)C(O)(CC(=O)c2ccccc2O)c2cc(Br)ccc21 (configuration not stated),55.0,20.3*,30.3,22.1,77.4
CCCn1c(NC(=S)Nc2ccccc2)nc2ccccc21,·,·,85.9,83.4,·
c1ccc(-c2cc(-c3nc(-c4cccnc4)no3)c3ccccc3n2)cc1,82.8,12.0*,·,·,106.7
COc1ccc(Cn2c(C)c(C)c(C#N)c2NC(=O)Nc2ccc(Cl)cc2)cc1,63.1,35.0*,97.1,99.5,74.1
O=C(/C=C1\NCC2c3ccccc3CCN2C1=O)c1ccccc1 (configuration not stated),·,·,91.2,90.3,·
O=C(CSc1nnc(-c2ccccc2)c(-c2ccccc2)n1)NCc1ccco1,66.5,20.1*,44.7,53.1,89.0
CC(/C=N/Nc1nnc2c(n1)[nH]c1ccccc12)=C\c1ccco1,97.5,34.5*,89.0,84.7,113.7
Cc1cc(NC(=O)Cn2c(C)nc3ccccc3c2=O)ccc1Br,84.3,86.7,97.7,94.0,89.8
O=C(CCNc1ccc(F)c(Cl)c1)c1ccco1,70.9,1.8*,2.2*,20.4,96.0
O=C(CSc1nnc(-c2ccncc2)n1-c1ccc(F)cc1)NNC(=O)c1cccc(O)c1,·,·,101.4,100.0,·
CCOc1ccc(S(=O)(=O)N2CCN(C(=O)c3cc4c(s3)CCCC4)CC2)cc1,·,·,71.1,74.6,·
O=C(/C=C/c1cccc([N+](=O)[O-])c1)Nc1ccc(NC(=O)c2cccs2)cc1,·,·,56.0,51.4,·
O=C1C2C3C=CC(C3)C2C(=O)N1c1cccc(-c2nc3ccccc3o2)c1 (configuration not stated),99.2,98.7,89.5,100.8,110.2
OC1CCN(c2c3c(nc4cc(-c5cccc(F)c5)nn24)CCCC3)CC1,74.0,95.2,73.9,61.1,97.6
Cc1ccc2nc(N(CCN(C)C)C(=O)/C=C/c3cccs3)sc2c1,·,·,78.3,79.5,·
COc1ccc2c(c1)nc(SCC(=O)c1cccs1)n2C,·,·,90.0,88.8,·
CO/N=C(/CS(=O)(=O)Cc1ccccc1Cl)c1ccc(Cl)cc1Cl,·,·,77.6,67.7,·
Cc1cn2c(nc(=O)c3cccnc32)s1,·,·,96.1,103.1,·
CCN(c1cccc(C(F)(F)F)c1)S(=O)(=O)c1ccc2c(c1)CCN2C(C)=O,89.3,17.5*,73.9,67.5,90.0
O=C(N/N=C/c1ccc([N+](=O)[O-])o1)c1ccc(O)cc1,·,·,3.2*,5.0,·
CCOc1cc(/C=C2/C(=O)ON=C2C)ccc1OCc1ccc(F)cc1,·,·,88.8,70.6,·
CCN(CC)C(=O)c1ccc2c(c1[N+](=O)[O-])C(=O)c1ccccc1C2=O,·,·,8.4,2.6*,·
O=C(CN1CCN(c2ncccn2)CC1)NCCC1=CCCCC1,98.0,93.1,93.0,97.9,99.5
CCOC(=O)c1cnc(-n2nc(C)cc2C)nc1NC(C)c1ccccc1 (configuration not stated),40.6,2.0*,2.3*,3.6*,16.9*
O=C(CNc1ccccc1)N/N=C/c1ccc([N+](=O)[O-])o1,·,·,2.6*,4.2,·
